# WT yeast gro inh: growth inhibition of WT yeast, mitochondrial fusion screen. mitochondrial fusion phenotypic screen, WT strain. inhibition, % at 10 µM. 190,000 tested, 2.1% active. AID 1362; in the data active = inhibition above about 58%; tested in S. cerevisiae
# L major viab: Leishmania major promastigote growth inhibition | Leishmania major promastigotes, resazurin fluorescence viability | inhibition, % at 10 µM | 200,000 tested, 9% active | AID 1063; in the data active = inhibition above about 50%;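 also: promastigotes grown with compound for 44 hours at 28 °C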
# ROMK mod: human ROMK K+ channel modulation, primary screen; B-score at 10 µM; P48048; 130,000 tested, 2% active; Tet-inducible ROMK, thallium flux fluorescence; actives lie on both sides;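 active = signal ratio slope over the read window, or its plate-corrected B-score, at least 3 SD from the plate mean, either direction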;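 also: B-score of the F/F0 ratio slope over 7 to 12 s after thallium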
# Diaph inh CS: inhibits diaphorase or chemically oxidizes, flagging diaphorase assay artifacts | AID 1217 | 190,000 tested, 0.69% active | diaphorase resazurin-to-resorufin fluorescence, NADH, 16 min; bacterial (C. kluyveri) enzyme, not human | inhibition, % at 20 µM;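 active = primary screen inhibition at 20 µM above a set limit, cut at about 50% in these data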;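 also: plate controls were DMSO with full reaction for no effect and wells lacking NADH for full effect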
#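 Assay system: diaphorase enzyme from Clostridium kluyveri. Quantity: enzyme working solution with 0.14 U/mL diaphorase. Schedule: reaction incubation of 16 min at room temperature. Technique: resorufin fluorescence, excitation 544 nm, emission 590 nm. Controls: No-NADH positive control and DMSO neutral control.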
# KCC2 mod: modulates chloride dependent transport by human KCC2 | Q9H2X9 | KCC2 cells, thallium flux FluoZin-2 fluorescence | B-score of Tl+ flux slope (higher = more flux/activation; lower = inhibition) at 10 µM | 190,000 tested, 2.2% active | AID 1456;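 active = thallium flux slope and its plate-corrected score both differing from the plate sample mean at a set confidence after two filtering rounds, in either direction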;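 also: slope of fluorescence scaled to starting intensity during 10 to 20 s after thallium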
# Diaphorase act: counter-screen for diaphorase-based assays: diaphorase activators and chemical reducers; activation factor at 20 µM; Diaphorase/resazurin coupled assay, resorufin fluorescence, 16 min; hits give high values; 1 = vehicle wells, 0 = NADH-free wells; 190,000 tested, 0.005% active;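 active = diaphorase activity raised at least twofold by the compound at 20 µM; inactive = activation factor below 2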
#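 Material: purified diaphorase enzyme from Clostridium kluyveri; Also added: 0.114 mM NADH and 0.1 mM resazurin, final amounts; Doses: single compound dose of 20 µM, 1% DMSO final; Times: 16 min enzyme reaction, ambient temperature; Detection: resorufin fluorescence, excitation 544 nm, emission 590 nm; Measure: increased resorufin signal from activators or reducing compounds.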
# Numbers without * were called inactive; x = no result given. This is a sample that favours compounds with a hit; in the whole collection about 12% have one here.
SMILES,WT yeast gro inh,L major viab,ROMK mod,Diaph inh CS,KCC2 mod,Diaphorase act
CCCCCCOC1(c2ccccc2)OC(=O)c2ccccc21 (configuration not stated),63*,-4,-1.3,23,1.7,0.8
Cc1ccc(NC(=O)C2CCN(c3cnccn3)CC2)cc1C,-23,89*,-0.31,-23,0.74,1.2
COc1ccc2[nH]c(C)c(CCNC(=S)Nc3cccc(C)c3C)c2c1,18,61*,-0.39,14,-0.36,0.9
CC1CC(=O)N(c2ccc(NCc3ccccc3Cl)c([N+](=O)[O-])c2)C1=O (configuration not stated),-9,68*,-0.69,18,-0.8,0.8
CC(=O)Nc1ccc(S(=O)(=O)NCC(=O)OCC(=O)N2CCc3ccccc32)cc1,62*,-1,0.6,6,-0.83,0.9
Cc1cccc(C)c1NC(=S)NC(=O)CCc1ccccc1,-1,93*,x,15,x,0.8
O=C(Oc1coc(CSc2ncccn2)cc1=O)c1cccs1,-4,-2,-0.015,2,0.13,1
O=[N+]([O-])c1nn(-c2cccc(Cl)c2)n(O)c1=NCc1cccnc1,24,21,x,13,0.98,0.9
Cc1ccccc1-c1ccc(C(=O)Nc2cccc(F)c2)o1,58*,4,0.026,18,0.68,0.8
Cc1ccc(Nc2c(-c3ccccc3O)nc3cnccn23)cc1,23,79*,-1.9,21,-0.41,0.8
CC1=NOC(=O)/C1=C\c1ccc2c(c1)OCO2,0,28,0.44,6,0.21,0.9
COc1cc(NC(=O)C2CCCCC2)c(OC)cc1NC(=O)c1ccco1,4,11,-0.36,8,-0.4,0.9
O=C(NC1CCCCC1)N1CCSC1=Nc1ccccc1,60*,19,0.25,17,-0.55,0.8
O=C(CSc1nnc(CNC(=O)C23CC4CC(CC(C4)C2)C3)n1-c1ccc(F)cc1)Nc1ccccc1,-14,4,x,8,-0.75,0.9
Cc1nn(C)cc1CNCc1ccc(OCC(O)CN(C)Cc2ccccc2)cc1 (configuration not stated),-3,86*,0.058,6,x,0.9
CCOc1ncccc1C(=O)NCCN1C(=O)S/C(=C/c2cccs2)C1=O,0,6,0.027,40,-0.26,0.6
Cc1cc(NC(=O)CN2C(=O)NC3(CCCCC3C)C2=O)no1 (configuration not stated),2,58*,0.56,-3,0.18,1
COc1ccc(/C=N/Nc2cc(N3CCCC3)nc(N3CCCC3)n2)cc1,75*,95*,-0.35,8,0.024,0.9
O=C(Nc1ccc(O)c(-c2nc3ccccc3s2)c1)c1cccs1,-3,62*,0.59,-3,0.68,1
COc1cc2c(cc1OC)[C@H](Cc1ccc(O)cc1)NCC2,-14,-2,0.6,2,0.088,1
CCCc1cc(C(=O)Nc2c(C)n(C)n(-c3ccccc3)c2=O)no1,0,-5,x,-4,x,1
CC(C)CNC(=O)COC(=O)c1ccc(F)cc1Cl,-9,-8,0.54,13,0.31,0.9
Cc1cccc(C)c1NC(=S)NCc1ccccc1,3,6,x,x,0.38,x
Cc1noc2ncnc(Oc3ccc(Cl)cc3Cl)c12,4,1,0.59,13,-0.55,0.9
O=S(=O)(c1ccccc1)c1nc(-c2ccco2)oc1NCCN1CCOCC1,6,13,-0.2,-3,1,1

# Source: PubChem BioAssay (several laboratories)
